{"source": "paper PMC3089497", "about": "(The Journal of Biological Chemistry, 2011)", "key": {"p97 ATPase": {"molecular_target": "p97 ATPase (Mus musculus, UniProt Q01853)", "sequence (Q01853 whole entry)": "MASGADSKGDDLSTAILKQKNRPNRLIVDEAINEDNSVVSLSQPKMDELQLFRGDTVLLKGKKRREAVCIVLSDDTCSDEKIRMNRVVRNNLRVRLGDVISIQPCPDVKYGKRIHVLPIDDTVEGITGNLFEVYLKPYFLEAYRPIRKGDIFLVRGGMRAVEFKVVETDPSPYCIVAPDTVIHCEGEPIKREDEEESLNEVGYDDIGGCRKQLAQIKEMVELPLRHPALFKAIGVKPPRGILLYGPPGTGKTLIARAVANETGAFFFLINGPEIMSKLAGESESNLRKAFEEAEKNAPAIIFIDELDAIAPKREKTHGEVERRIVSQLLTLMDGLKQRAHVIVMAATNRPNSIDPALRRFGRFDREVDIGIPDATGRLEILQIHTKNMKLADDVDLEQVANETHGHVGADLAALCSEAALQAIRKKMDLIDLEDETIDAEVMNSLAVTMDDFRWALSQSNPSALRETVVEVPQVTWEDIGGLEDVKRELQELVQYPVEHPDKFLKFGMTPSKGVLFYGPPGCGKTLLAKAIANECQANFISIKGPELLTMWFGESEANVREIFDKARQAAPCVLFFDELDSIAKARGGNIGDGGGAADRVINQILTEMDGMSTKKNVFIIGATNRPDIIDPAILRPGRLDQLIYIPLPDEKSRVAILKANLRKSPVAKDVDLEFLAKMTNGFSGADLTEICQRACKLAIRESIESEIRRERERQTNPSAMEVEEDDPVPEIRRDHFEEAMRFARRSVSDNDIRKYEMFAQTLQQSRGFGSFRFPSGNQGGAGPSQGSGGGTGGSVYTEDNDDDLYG", "assay": "p97 ATPase assay", "type": "biochemical"}, "ODD-Luc [1]": {"tested_on": "ODD-Luc", "assay": "ODD-Luc reporter degradation assay", "type": "cell-based, human", "settings": "for IC50: Homo sapiens, read-out: IC50 ODD-Luc"}, "Luc-ODC [2]": {"tested_on": "Luc-ODC", "assay": "Luc-ODC reporter degradation assay", "type": "cell-based, human", "settings": "for IC50: Homo sapiens, read-out: IC50 Luc-ODC"}, "Ub^G76V-GFP [3]": {"tested_on": "Ub^G76V-GFP", "assay": "cells", "type": "cell-based, human", "settings": "for IC50: Homo sapiens, read-out: IC50 Ub^G76V-GFP"}, "Ub^G76V-GFP [4]": {"tested_on": "Ub^G76V-GFP", "assay": "Ub^G76V-GFP reporter accumulation assay", "type": "cell-based, human", "settings": "for Score in Ub^G76V-GFP accumulation screen: rescreen of 160 kinase inhibitors", "outline": "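Dual-reporter HeLa cells expressing UbG76V-GFP were seeded at 5000 per well and grown 16 h. They were exposed to DMSO, MG132 or test compound in modified DMEM (no phenol red, folic acid, riboflavin or vitamin B12) for 2–3 h. Two GFP images per well (100-ms exposure) were taken by automated microscopy. Mean GFP intensity per cell area was averaged over about 500 cells, background-corrected using reporter-free cells, and normalized to DMSO-treated cells.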"}, "C522A-p97": {"molecular_target": "C522A-p97 (Mus musculus, UniProt Q01853, C522A)", "sequence (Q01853 whole entry C522A)": "as the sequence (Q01853 whole entry) above, with C522A counted along it", "assay": "In vitro ATPase assay of C522A-p97", "type": "biochemical", "settings": "compared with wild-type p97", "outline": "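The C522A p97 mutant was made by site-directed mutagenesis of the wild-type p97 plasmid. It was assayed for in vitro ATPase activity beside wild-type p97, and inhibition was read from titration curves of test compound.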"}, "TCRα-GFP": {"tested_on": "TCRα-GFP", "assay": "ERAD reporter TCRα-GFP degradation in HEK293 cells", "type": "cell-based, human", "settings": "5 or 10 μM, 2 h CHX chase", "outline": "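HEK293 cells stably expressing the ERAD reporter TCRα-GFP were pretreated with MG132 and washed. They were then incubated with CHX plus test compound for 2 h before harvest, and reporter levels were assessed by immunoblotting.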"}, "Luc-ODC [5]": {"tested_on": "Luc-ODC", "assay": "Luc-ODC reporter accumulation assay", "type": "cell-based, human", "settings": "30 μM for 2.5 h, relative to DMSO", "outline": "(§1)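 HeLa cells stably expressing UbG76V-GFP were lentivirally transduced with ODD-Luc or Luc-ODC and kept under puromycin (2.5 μg/ml). Cells were seeded at 5000 per well and grown 16 h. They were treated 2–3 h in modified DMEM (no phenol red, folic acid, riboflavin or vitamin B12) containing DMSO, MG132 or test compound. d-Luciferin (1 mg/ml in PBS, stock) was added, followed by 5 min shaking at room temperature. Luminescence was read with […] integration and normalized to DMSO.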"}, "ODD-Luc [6]": {"tested_on": "ODD-Luc", "assay": "ODD-Luc reporter accumulation assay", "type": "cell-based, human", "settings": "7.5 μM for 2 h, relative to DMSO", "outline": "as §1"}, "[7]": {"settings": "read-out: IC50 p97 ATPase, in vitro, WT p97, triplicate, ± S.D."}, "[8]": {"settings": "IC50 p97 ATPase, in vitro, WT p97, triplicate, ± S.D."}}, "note": "“And” between values parts separate entries of the source, which are not always exact repeats. Equal values may be shown once. Read-outs that look alike come from different tables or passages of the source. Peptide text beside a SMILES is read from it. * marks the point of attachment. Cbz = O=C(OCc1ccccc1)*", "data": [{"smiles": "Cn1nc2c3c(cccc31)C(=O)c1ccccc1-2", "note": "[Compound 14, JNK inhibitor, negative control]", "values": [{"measurement": "IC50", "setting": "p97 ATPase; [7]", "result": "> 50", "unit": "µM"}]}, {"smiles": "O=c1[nH]c2ccccc2n1C1CCN(Cc2ccc(-c3nc4cc5[nH]cnc5cc4nc3-c3ccccc3)cc2)CC1", "note": "[Compound 2, Akt inhibitor VIII]", "values": [{"measurement": "IC50", "setting": "p97 ATPase; [7]", "result": "43 ± 4", "unit": "µM"}]}, {"smiles": "O=C1NC(=O)c2cc(Nc3ccc(F)cc3)c(Nc3ccc(F)cc3)cc21", "note": "[Compound 16, PKCbII/EGFR inhibitor]", "values": [{"measurement": "IC50", "setting": "p97 ATPase; [7]", "result": "> 50", "unit": "µM"}]}, {"smiles": "NS(=O)(=O)OC[C@@H]1C[C@@H](n2ccc3c(N[C@H]4CCc5ccccc54)ncnc32)C[C@@H]1O", "note": "[MLN4924]", "values": [{"measurement": "Effect on ODD-Luc degradation (in words)", "setting": "ODD-Luc [1]", "result": "strong stabilization"}, {"measurement": "Effect on Luc-ODC degradation (in words)", "setting": "Luc-ODC [2]", "result": "had no effect"}, {"measurement": "Effect on Ub^G76V-GFP degradation (in words)", "setting": "Ub^G76V-GFP [3]", "result": "had no effect"}]}, {"smiles": "O=[N+]([O-])C=Cc1ccc2c(c1)OCO2", "note": "[Compound 7, 3,4-methylenedioxy-β-nitrostyrene]", "values": [{"measurement": "Accumulation of Ub^G76V-GFP", "setting": "Ub^G76V-GFP [4]; 7.5 or 30 μM, 3 h", "result": "< 2", "unit": "fold"}, {"measurement": "Score in Ub^G76V-GFP accumulation screen", "setting": "Ub^G76V-GFP [4]", "result": "did not score as positives"}, {"measurement": "Activity toward C522A-p97 ATPase (in words)", "setting": "C522A-p97", "result": "poor activity"}, {"measurement": "IC50", "setting": "ODD-Luc [1]", "result": "5.9 ± 1.5", "unit": "µM"}, {"measurement": "Effect on Luc-ODC degradation (in words)", "setting": "Luc-ODC [2]", "result": "very little activity"}, {"measurement": "IC50", "setting": "Luc-ODC [2]", "result": "> 30", "unit": "µM"}, {"measurement": "Stabilization of Ub^G76V-GFP", "setting": "Ub^G76V-GFP [3]; 1.7 μM", "result": 2, "unit": "fold"}, {"measurement": "Stabilization of Ub^G76V-GFP (in words)", "setting": "Ub^G76V-GFP [3]; 7.5 μM", "result": "almost complete stabilization"}, {"measurement": "IC50", "setting": "Ub^G76V-GFP [3]", "result": "1.6 ± 0.4", "unit": "µM"}, {"measurement": "IC50 for p97-dependent versus p97-independent reporters", "setting": "Ub^G76V-GFP [3]; fold lower, Ub^G76V-GFP vs ODD-Luc", "result": 3.5, "unit": "fold"}, {"measurement": "Degradation of TCRα-GFP", "setting": "TCRα-GFP", "result": "potently blocked"}, {"measurement": "IC50", "setting": "p97 ATPase; [8]", "result": "≤ 10 µM and 1.7 µM"}]}, {"smiles": "N#Cc1cnc2cnc(NCc3cccnc3)cc2c1Nc1ccc(F)c(Cl)c1", "note": "[Compound 17, Tpl2 kinase inhibitor]", "values": [{"measurement": "IC50", "setting": "p97 ATPase; [7]", "result": "> 50", "unit": "µM"}]}, {"smiles": "CCn1cnc2c(Nc3cccc(Cl)c3)nc(N[C@@H]3CCCC[C@@H]3N)nc21", "note": "[Compound 10, Cdk1 Inhibitor, CGP74514A]", "values": [{"measurement": "IC50", "setting": "p97 ATPase; [7]", "result": "17 ± 3", "unit": "µM"}]}, {"smiles": "COC(=O)[C@@]1(O)C[C@H]2O[C@]1(C)n1c3ccccc3c3c4c(c5c6ccccc6n2c5c31)C(=O)NC4", "note": "[Compound 15, K-252a, Nocardiopsis sp.]", "values": [{"measurement": "IC50", "setting": "p97 ATPase; [7]", "result": "26 ± 2", "unit": "µM"}]}, {"smiles": "O=C1c2ccccc2-[n+]2ccc3c([nH]c4ccccc43)c21", "note": "[Compound 12, Fascaplysin]", "values": [{"measurement": "IC50", "setting": "ODD-Luc [1]", "result": "6.9 ± 1.9", "unit": "µM"}, {"measurement": "Effect on Luc-ODC degradation (in words)", "setting": "Luc-ODC [2]", "result": "very little activity"}, {"measurement": "IC50", "setting": "Luc-ODC [2]", "result": "> 30", "unit": "µM"}, {"measurement": "IC50", "setting": "Ub^G76V-GFP [3]", "result": "0.9 ± 0.1", "unit": "µM"}, {"measurement": "IC50", "setting": "p97 ATPase; [8]", "result": "> 50", "unit": "µM"}]}, {"smiles": "Cc1ccc(NC2=CC(=O)c3sc(C)nc3C2=O)cc1", "note": "[Compound 11, Cdk4 inhibitor III]", "values": [{"measurement": "IC50", "setting": "p97 ATPase; [7]", "result": "13 ± 0.5", "unit": "µM"}]}, {"smiles": "Cc1ccc(S(=O)(=O)/C=C/C#N)cc1", "note": "[Compound 9, BAY 11-7082]", "values": [{"measurement": "IC50", "setting": "p97 ATPase; [7]", "result": "12 ± 1", "unit": "µM"}]}, {"smiles": "CC(C)C[C@@H](C=O)NC(=O)[C@H](CC(C)C)NC(=O)[C@H](CC(C)C)NC(=O)OCc1ccccc1", "note": "[MG132] (Cbz-Leu-Leu-Leu-aldehyde)", "values": [{"measurement": "Ub^G76V-GFP reporter accumulation", "setting": "Ub^G76V-GFP [4]; 7.5 μM for 2 h, relative to DMSO", "result": "~20", "unit": "fold"}, {"measurement": "IC50 with Luc-ODC reporter relative to Ub^G76V-GFP and ODD-Luc reporters", "setting": "Luc-ODC [2]; fold higher", "result": "~3", "unit": "fold"}, {"measurement": "Luc-ODC reporter accumulation", "setting": "Luc-ODC [5]", "result": 1.6, "unit": "fold"}, {"measurement": "ODD-Luc reporter accumulation", "setting": "ODD-Luc [6]", "result": "~20", "unit": "fold"}]}, {"smiles": "CO[C@H]1[C@@H](OC)C[C@H](C)[C@@H](OC)C2=CC(=O)C=C(NC(=O)/C(C)=C/C=C\\[C@H](OC)[C@@H](OC(N)=O)/C(C)=C/[C@@H]1C)C2=O", "note": "[Compound 6, Herbimycin A, Streptomyces sp.]", "values": [{"measurement": "IC50", "setting": "ODD-Luc [1]", "result": "5 ± 2", "unit": "µM"}, {"measurement": "Effect on Luc-ODC degradation (in words)", "setting": "Luc-ODC [2]", "result": "very little activity"}, {"measurement": "IC50", "setting": "Luc-ODC [2]", "result": "> 30", "unit": "µM"}, {"measurement": "IC50", "setting": "Ub^G76V-GFP [3]", "result": "2.8 ± 1.6", "unit": "µM"}, {"measurement": "IC50", "setting": "p97 ATPase; [8]", "result": "> 50", "unit": "µM"}]}, {"smiles": "COc1ccc2c(c[n+](C)c3c4cc5c(cc4ccc23)OCO5)c1OC", "note": "[Compound 5, Chelerythrine chloride]", "values": [{"measurement": "IC50", "setting": "ODD-Luc [1]", "result": "3.4 ± 0.2", "unit": "µM"}, {"measurement": "IC50", "setting": "Luc-ODC [2]", "result": "1.9 ± 0.7", "unit": "µM"}, {"measurement": "IC50", "setting": "Ub^G76V-GFP [3]", "result": "2.2 ± 1", "unit": "µM"}, {"measurement": "IC50", "setting": "p97 ATPase; [8]", "result": "24 ± 11", "unit": "µM"}]}, {"smiles": "CC[n+]1c(/C=C/N(C)c2ccccc2)n(-c2ccccc2)c2ccc(-c3nc4ccccc4s3)cc21", "note": "[Compound 1, Akt inhibitor IV]", "values": [{"measurement": "IC50", "setting": "p97 ATPase; [7]", "result": "12 ± 5", "unit": "µM"}]}, {"smiles": "CCN(CC)CCCCN1c2ccccc2Oc2ccc(Cl)cc21", "note": "[Compound 3, Akt inhibitor X]", "values": [{"measurement": "Score in Ub^G76V-GFP accumulation screen", "setting": "Ub^G76V-GFP [4]", "result": "did not score as positives"}, {"measurement": "IC50", "setting": "ODD-Luc [1]", "result": "14 ± 11", "unit": "µM"}, {"measurement": "IC50", "setting": "Luc-ODC [2]", "result": "11 ± 5", "unit": "µM"}, {"measurement": "IC50", "setting": "Ub^G76V-GFP [3]", "result": "16 ± 9", "unit": "µM"}, {"measurement": "IC50", "setting": "p97 ATPase", "result": "> 50", "unit": "µM"}]}, {"smiles": "CN[C@@H]1C[C@H]2O[C@@](C)([C@@H]1OC)n1c3ccccc3c3c4c(c5c6ccccc6n2c5c31)C(=O)NC4", "note": "[Compound 8, Staurosporine, Streptomyces sp.]", "values": [{"measurement": "IC50", "setting": "p97 ATPase; [7]", "result": "> 50", "unit": "µM"}]}, {"smiles": "O=C(O)C=Cc1ccc2c(c1)OCO2", "note": "[Compound 18, 3,4-Methylenedioxycinnamic acid]", "values": [{"measurement": "Effect on Ub^G76V-GFP degradation (in words)", "setting": "Ub^G76V-GFP [3]", "result": "greatly diminished activity"}]}, {"smiles": "O=C1c2ccccc2-c2nc3nnnn3nc21", "note": "[Compound 4, PDK1/Akt/Flt]", "values": [{"measurement": "IC50", "setting": "p97 ATPase; [7]", "result": "> 50", "unit": "µM"}]}]}
